Activity calls are given as the source filed them. No cut-off for these calls is given here.
Experiments:
A549 [1] = test: Inhibition of cytosolic beta-catenin expression in human A549 cells at cytotoxicity IC50 by Western blot analysis; format: functional, cell-based
[2] = Inhibition of Wnt2/beta-catenin signaling pathway in human A549 cells assessed as inhibition of Tcf/Lef transcriptional activity at cell proliferation IC50 after 24 hrs by dual luciferase reporter gene assay; format: cell-based; conditions: dose or concentration not given here
Outline: (§1)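 A549/Wnt2 cells co-transfected by lipofection with pSuper-Topflash (eight TCF sites driving firefly luciferase) or mutant pSuperFopflash, plus pRL-TK renilla for normalization. Compounds added at 37 °C for 24 h. Lysates read by dual-luciferase assay. Firefly/renilla ratio reported as mean ± SEM of triplicates, relative to non-treated cells.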

A549 [3] = test: Inhibition of nucleus beta-catenin expression in human A549 cells at cytotoxicity IC50 by Western blot analysis; format: functional, cell-based
A549 [4] = test: Cytotoxicity against human A549 cells expressing Wnt2 after 24 to 72 hrs by MTS assay; format: functional, cell-based
Outline: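 Wnt2-overexpressing A549 cells (stable pUSEampWnt2, G418 selection) in RPMI-1640 with 10% FBS. Seeded at 8 × 10^3 cells/well and allowed ~24 h to attach. Exposed to a range of concentrations. Viability measured 24 h after treatment by MTS (30 min at 37 °C, A490); IC50 derived.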

A549 [5] = test: Inhibition of total beta-catenin expression in human A549 whole cell extract at cytotoxicity IC50 by Western blot analysis; format: functional, cell-based
A549 [6] = test: Inhibition of cyclin D1 mRNA expression in human A549 cells expressing Wnt2 after 24 hrs by RT-PCR analysis; format: functional, cell-based
A549 [7] = test: Antiproliferative activity against human A549 cells expressing Wnt2 after 72 hrs by MTS assay; format: functional, cell-based; conditions: for IC50: A549, 72 h
Outline: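 A549 cells stably transfected with pUSEampWnt2 (G418-selected), grown in RPMI-1640 with 10% FBS at 37 °C, 5% CO2. Seeded at 3 × 10^3 cells/well and allowed to attach ~24 h. Treated with a range of concentrations.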

A549 [8] = test: Ratio of IC50 for antiproliferative activity against human A549 cells to IC50 for cytotoxicity against human A549 cells; format: functional
Outline: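 Ratio of two MTS IC50s in A549/Wnt2 cells. Proliferation: 3 × 10^3 cells/well, read at 72 h. Cytotoxicity: 8 × 10^3 cells/well, read 24 h after treatment.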

[9] = Inhibition of Wnt2/beta-catenin signaling pathway in human A549 cells assessed as inhibition of Tcf/Lef transcriptional activity after 24 hrs by dual luciferase reporter gene assay; format: cell-based; conditions: A549, 24 h; outline: as §1

Compound | inhibition (A549 [1]) | inhibition [2] | inhibition (A549 [3]) | IC50 (A549 [4]) | inhibition (A549 [5]) | inhibition (A549 [6]) | inhibition (A549 [7]) | IC50 (A549 [7]) | Ratio IC50 (A549 [8]) | IC50 [9]
CN(C)c1cccc(COc2nc3cccnc3nc2C#Cc2ccccc2)c1 | Active | 30% | Active | 1720 nM | Active |  |  |  |  | 
CCN(CC)CCOc1nc2cccnc2nc1C#Cc1ccc(OC)cc1 | Active | 50% | Active | 640 nM | Active | Active | Dose-dependent effect | 208 nM | 3.07 | 
CC(C)N(CCOc1nc2cccnc2nc1C#Cc1cccc(F)c1)C(C)C | Active | 50% | Active | 2890 nM | Active | Active |  |  |  | 
CN1CCCC(Oc2nc3cccnc3nc2C#Cc2ccccc2)C1 (stereo unspecified) | Active | 30% | Active | 720 nM | Active |  |  |  |  | 
COc1cccc(C#Cc2nc3ncccc3nc2Cl)c1 | Active | 50% | Active | 4000 nM | Active |  |  |  |  | 
CN(C)CCOc1nc2cccnc2nc1C#Cc1cccc(F)c1 | Active | 30% | Active | 1940 nM | Active | Active | Dose-dependent effect | 535 nM |  | 
COc1ccc(C#Cc2nc3ncccc3nc2OCCN(C)C)c(C)c1 | Active | 30% | Active | 2950 nM | Active |  | Dose-dependent effect | 830 nM |  | 
Fc1cccc(C#Cc2nc3ncccc3nc2OCCN2CCCC2)c1 | Active | 30% | Active | 2450 nM | Active |  |  |  |  | 
COc1c(C[C@@H](C)OC(=O)Oc2ccc(O)cc2)c2c3c(C[C@@H](C)OC(=O)c4ccccc4)c(OC)c(=O)c4c(O)cc(OC)c(c5c(OC)cc(O)c(c1=O)c52)c43 [CALPHOSTIN C] |  |  |  | 3200 nM |  |  |  |  |  | 
COc1cccc(C#Cc2nc3ncccc3nc2OCCCN(C)C)c1 | Active | 30% | Active | 280 nM | Active |  |  |  |  | 
CN(C)CCOc1nc2ccccc2nc1C#Cc1ccccc1 |  |  |  |  |  |  |  |  |  | 758 nM
Cc1ccc(C#Cc2nc3ncccc3nc2OC(C)CN(C)C)cc1 (stereo unspecified) | Active | 30% | Active | 1900 nM | Active |  |  |  |  | 
COc1cc(C#Cc2nc3ncccc3nc2OCCCN(C)C)cc(OC)c1 | Active | 30% | Active | 380 nM | Active |  |  |  |  | 
C(#Cc1nc2ncccc2nc1OCCc1ccccn1)c1ccccc1 | Active | 50% | Active | 200 nM | Active | Active | Dose-dependent effect | 43 nM |  | 120 nM
C(#Cc1nc2ncccc2nc1OCCN1CCCC1)c1ccccc1 | Active | 30% | Active | 720 nM | Active |  |  |  |  | 

From ChEMBL document CHEMBL1821693, “A novel 3-arylethynyl-substituted pyrido[2,3,-b]pyrazine derivatives and pharmacophore model as Wnt2/β-catenin pathway inhibitors in non-small-cell lung cancer cell lines” (Bioorg Med Chem, 2011)
